The target in the test is Insulin-degrading enzyme (Homo sapiens) (UniProt P14735). The experiment in a line: dilution reversibility, CF mutant IDE inhibitors – biochemical, cysteine-free mutant, FRET1 substrate, round 2, mechanism study for IDE inhibitor project, late-stage follow-up (AID 624338). Particulars: recombinant CF-IDE, FRET1 substrate fluorescence, reversibility by dilution. The essentials:
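Assay system – CF-IDE enzyme · Amount – CF-IDE at 1 nM in assay · Dosing – 10-point semilog dilution series, nominal top dose 100 µM · Timing – enzyme reaction at room temperature · Medium – pH 7.4 buffer · Benchmarks – DMSO-only wells as 100%, enzyme-free wells as 0%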

The source made the active and inactive calls.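 Rule for the calls: active = inhibition of a cysteine-free insulin-degrading enzyme mutant that persists after dilution, so judged irreversible; inactive = inhibition weakens or vanishes on dilution, so reversible.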

Drawing on PubChem BioAssay AID624338 (The Scripps Research Institute Molecular Screening Center, 2012), this text covers outcome for 25 compounds.

Insulin-degrading enzyme (Homo sapiens), sequence (P14735 whole entry, looked up): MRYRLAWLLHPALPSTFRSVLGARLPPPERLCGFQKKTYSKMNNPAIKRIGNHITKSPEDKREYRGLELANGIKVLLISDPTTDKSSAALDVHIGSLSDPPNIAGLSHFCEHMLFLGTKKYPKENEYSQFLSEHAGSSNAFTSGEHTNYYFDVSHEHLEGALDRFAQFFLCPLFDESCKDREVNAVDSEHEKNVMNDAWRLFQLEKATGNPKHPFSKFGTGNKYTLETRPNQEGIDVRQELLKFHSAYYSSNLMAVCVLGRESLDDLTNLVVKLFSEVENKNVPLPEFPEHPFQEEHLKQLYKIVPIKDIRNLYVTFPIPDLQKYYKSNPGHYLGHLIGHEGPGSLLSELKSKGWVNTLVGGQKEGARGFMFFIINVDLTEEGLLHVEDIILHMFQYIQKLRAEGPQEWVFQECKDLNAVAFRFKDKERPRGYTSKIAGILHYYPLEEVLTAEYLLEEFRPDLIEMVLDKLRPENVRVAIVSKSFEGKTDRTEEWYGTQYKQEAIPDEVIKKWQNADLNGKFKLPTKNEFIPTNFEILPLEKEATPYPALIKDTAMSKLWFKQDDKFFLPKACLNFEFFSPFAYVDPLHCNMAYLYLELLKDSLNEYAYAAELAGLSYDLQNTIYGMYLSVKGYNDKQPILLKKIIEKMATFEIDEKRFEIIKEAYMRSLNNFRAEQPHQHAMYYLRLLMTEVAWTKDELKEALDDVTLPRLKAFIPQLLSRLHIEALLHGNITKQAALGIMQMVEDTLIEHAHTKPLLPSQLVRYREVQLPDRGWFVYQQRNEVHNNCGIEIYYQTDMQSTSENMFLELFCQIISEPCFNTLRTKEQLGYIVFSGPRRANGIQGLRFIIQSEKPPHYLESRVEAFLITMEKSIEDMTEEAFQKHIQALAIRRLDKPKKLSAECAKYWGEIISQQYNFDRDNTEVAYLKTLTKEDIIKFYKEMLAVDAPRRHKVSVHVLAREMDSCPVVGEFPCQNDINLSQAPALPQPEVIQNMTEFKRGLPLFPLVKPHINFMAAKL

With `O=C(c1ccc(Oc2ccc(F)cc2)cc1)N1CCN(C(=O)C2COc3ccccc3O2)CC1` (stereo not given), the outcome was inactive.

For the compound `COc1cccc(C(=O)N2CCN(C(=O)C3COc4ccccc4O3)CC2)c1` (stereo not given), the result was inactive.

In the case of `CCOc1ccc(C(=O)N2CCN(C(=O)C3COc4ccccc4O3)CC2)cc1` (stereo not given), the outcome was inactive.

In the case of `Clc1ccc(COCc2nnc(SCc3nc4ccccc4[nH]3)n2Cc2ccco2)cc1`, the outcome was inactive.

In the case of `c1coc(Cn2c(SCc3nc4ccccc4[nH]3)nnc2-c2cccs2)c1`, the outcome was inactive.

Take `COc1ccc(C(=O)N2CCN(C(=O)COc3ccccc3)CC2)cc1OC`: the result was inactive.

Take `Cc1ccc(COCc2nnc(SCc3nc4ccccc4[nH]3)n2Cc2ccco2)cc1`: the result was inactive.

Take `COc1cc(C(=O)N2CCN(C(=O)C3COc4ccccc4O3)CC2)cc(Cl)c1OC` (stereo not given): the outcome was inactive.

`COc1ccc(C(=O)N2CCN(C(=O)COc3ccc(C)cc3)CC2)cc1OC`: the outcome was inactive.

As to `COc1ccc(C(=O)N2CCN(C(=O)C3COc4ccccc4O3)CC2)cc1` (stereo not given), the result was inactive.

As to `COc1ccc(OCC(=O)N2CCN(C(=O)c3ccc(OC)c(OC)c3)CC2)cc1`, the result was inactive.

Regarding `COc1ccc(C(=O)N2CCN(C(=O)C3CC(=O)N(c4ccccc4)C3)CC2)cc1OC` (stereo not given), the result was inactive.

Take `Cc1nc(COc2ccc(C(=O)N3CCN(C(=O)C4COc5ccccc5O4)CC3)cc2)cs1` (stereo not given): the result was inactive.

Regarding `CC(=O)Nc1ccccc1C(=O)N1CCN(C(=O)C2COc3ccccc3O2)CC1` (stereo not given), the result was inactive.

For `O=C(c1ccc2nc(C(F)(F)F)[nH]c2c1)N1CCN(C(=O)C2COc3ccccc3O2)CC1` (stereo not given), the result was inactive.

Consider `O=C(c1ccc(OCC2CCCO2)cc1)N1CCN(C(=O)C2COc3ccccc3O2)CC1` (stereo not given), for which the result was inactive.

With `c1ccc(-c2nnc(SCc3nc4ccccc4[nH]3)n2Cc2ccco2)cc1`, the result was inactive.

For `COc1ccc(C(=O)N2CCN(C(=O)COc3ccc(Cl)cc3)CC2)cc1OC`, the outcome was inactive.

Consider `O=C(c1ccc(Oc2ccccc2)cc1)N1CCN(C(=O)C2COc3ccccc3O2)CC1` (stereo not given), for which the result was inactive.

As for `COc1ccc(C(=O)N2CCN(C(=O)CCc3c[nH]c4ccccc34)CC2)cc1OC`, the result was inactive.

For the compound `COc1ccc(C(=O)N2CCN(C(=O)C(c3ccccc3)c3ccccc3)CC2)cc1OC`, the outcome was inactive.

With `c1coc(Cn2c(SCc3nc4ccccc4[nH]3)nnc2-c2cnccn2)c1`, the result was inactive.

For `Cc1ccc(-c2nnc(SCc3nc4ccccc4[nH]3)n2Cc2ccco2)cc1`, the result was inactive.

As to `c1coc(Cn2c(SCc3nc4ccccc4[nH]3)nnc2-c2ccco2)c1`, the outcome was inactive.

Take `c1ccc(-c2nnc(SCc3nc4ccccc4[nH]3)n2Cc2ccco2)nc1`: the outcome was inactive.
